pIC50: −log10 of the molar value. Counter-ions that a name gives are not always drawn. The source made the active and inactive calls. The rule behind the calls is not given here.

One may read the pIC50 as the negative decadic logarithm of the IC50, by convention in mol/L. Read a high pIC50 as a small IC50.

The subject of experiment [1] is A549. Put plainly: Antiproliferative activity in human A549 cells at 1.5 to 3 uM after 60 hrs by xCELLigence RTCA SP based cellular impedance analysis. Format: functional, cell-based. In a few lines: (§1)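 After compound treatment, A549 cells plated at 2000 cells/well on E-plates. Proliferation tracked over time as real-time cellular impedance on an xCELLigence RTCA DP instrument. Hydroxychloroquine was the positive control. Representative of three independent experiments.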

Experiment [2] relates to A549. Put plainly: Antiproliferative activity in human A549 cells at 1.5 to 3 uM up to 20 hrs by xCELLigence RTCA SP based cellular impedance analysis. It counts as functional, cell-based. In a few lines: as §1
The test system of experiment [3] is K562. Kind of experiment: Antiproliferative activity in human K562 cells after 48 hrs by MTT assay. It counts as functional, cell-based. To be noted: K562, 48 h. In a few lines:
(§2)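 Cells exposed to compound for 48 h. Viability read by MTT, with absorbance of the solubilised MTT product at 570 nm. IC50 derived from at least three independent experiments.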
For orientation: Tetrazolium dyes change colour on reduction, which living cells bring about.

For experiment [4], the system named is A549. Put plainly: Antiproliferative activity in human A549 cells at 1.5 to 3 uM up to 5 hrs by xCELLigence RTCA SP based cellular impedance analysis. Format: functional, cell-based. The essentials: as §1
The test system of experiment [5] is MCF7. Kind of experiment: Antiproliferative activity in human MCF7 cells after 48 hrs by MTT assay. It counts as functional, cell-based. The note with it: MCF7, 48 h. In a few lines: as §2
Experiment [6] concerns A549. Put plainly: Induction of lysosomal rupture in human A549 cells 2 to 4 uM after 6 hrs by LysoTracker/AO dye based confocal microscopic analysis. It counts as functional, cell-based. In a few lines:
(§3)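 A549 treated 6 h, then loaded with LysoTracker Red (50 nm) or acridine orange (5 mg/mL). Lysosomal integrity imaged by confocal microscopy, with rupture scored as "pale cells" showing fewer dye-accumulating lysosomes.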

Experiment [7] concerns A549. Kind of experiment: Induction of lysosomal rupture in human A549 cells 2 to 4 uM after 6 hrs by LysoTracker/AO dye based flow cytometric analysis. Format: functional, cell-based. In a few lines:
(§4)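 A549 treated 6 h, then exposed to LysoTracker Red (50 nm) or acridine orange (5 mg/mL). Loss of lysosomal dye retention measured by flow cytometry on a FACSCalibur.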

Experiment [8] deals with A549. Put plainly: Induction of apoptosis in human A549 cells assessed as cell shrinkage at 2 to 4 uM after 8 hrs by DAPI staining based fluorescence microscopic analysis. Format: functional. The essentials: (§5)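 A549 seeded on glass coverslips at 5 × 10^4/mL and grown 24 h, then treated 8 h. Washed in cold PBS and fixed in cold methanol/acetone (1:1). Stained with DAPI ([…]) for 10 min at room temperature, washed with PBS/Triton X-100, mounted in PBS:glycerol 1:1. Nuclear morphology examined by fluorescence microscopy.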

The subject of experiment [9] is A549. Put plainly: Antiproliferative activity in human A549 cells after 48 hrs by MTT assay. To be noted: A549, 48 h. It counts as functional, cell-based. The essentials:
as §2

The test system of experiment [10] is A549. Kind of experiment: Induction of apoptosis in human A549 cells assessed as formation of granular apoptotic body at 0.5 to 1 uM after 8 hrs by DAPI staining based fluorescence microscopic analysis. It counts as functional, cell-based. In a few lines: as §5
In experiment [11] the test system is A549. Put plainly: Induction of apoptosis in human A549 cells assessed as late apoptotic cells at 1 uM after 8 hrs by Annexin V-FITC/propidium iodide staining based flow cytometry (reference value: 0.02%). It counts as functional. In a few lines:
(§6)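 A549 seeded at 5 × 10^5 per well and exposed to varying concentrations for 8 h. Harvested, washed twice in ice-cold PBS (0.01 M, pH 7.2), spun 5 min at 200 g, then stained with Annexin V-FITC/PI. Analysed by flow cytometry: Annexin V+/PI− scored apoptotic, double-positive necrotic or late apoptotic. Mean ± SD of three independent experiments.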

Experiment [12] deals with A549. Kind of experiment: Induction of apoptosis in human A549 cells assessed as necrotic cells at 1 uM after 8 hrs by Annexin V-FITC/propidium iodide staining based flow cytometry (reference value: 0.06%). It counts as functional. The essentials:
as §6
On the technique in general: In flow cytometry, cells or beads pass a laser one at a time.

Experiment [13] deals with A549. Put plainly: Induction of lysosomal rupture in human A549 cells 1 to 2 uM after 6 hrs by LysoTracker/AO dye based confocal microscopic analysis. Format: functional, cell-based. The essentials: as §3
Experiment [14] deals with A549. Kind of experiment: Induction of apoptosis in human A549 cells assessed as early apoptotic cells at 1 uM after 8 hrs by Annexin V-FITC/propidium iodide staining based flow cytometry (reference value: 0.03%). It counts as functional. In a few lines: as §6
The test system of experiment [15] is A549. Kind of experiment: Potency index, ratio of ADR IC50 to compound IC50 for antiproliferative activity in human A549 cells. It counts as functional.
Experiment [16] deals with MCF7. Put plainly: Potency index, ratio of ADR IC50 to compound IC50 for antiproliferative activity in human MCF7 cells. It counts as functional.
For experiment [17], the system named is K562. Put plainly: Potency index, ratio of ADR IC50 to compound IC50 for antiproliferative activity in human K562 cells. Format: functional.
In experiment [18] the test system is A549. Kind of experiment: Induction of lysosomal rupture in human A549 cells 1 to 2 uM after 6 hrs by LysoTracker/AO dye based flow cytometric analysis. Format: functional, cell-based. The essentials:
as §4

The test system of experiment [19] is A549. Put plainly: Induction of apoptosis in human A549 cells assessed as cell shrinkage at 0.5 to 1 uM after 8 hrs by DAPI staining based fluorescence microscopic analysis. Format: functional. The essentials: as §5
Experiment [20] relates to A549. Kind of experiment: Induction of apoptosis in human A549 cells assessed as early apoptotic cells at 50 ug/ml after 8 hrs by Annexin V-FITC/propidium iodide staining based flow cytometry (reference value: 0.03%). It counts as functional. The essentials:
as §6

The test system of experiment [21] is A549. Kind of experiment: Induction of apoptosis in human A549 cells assessed as necrotic cells at 50 ug/ml after 8 hrs by Annexin V-FITC/propidium iodide staining based flow cytometry (reference value: 0.06%). Format: functional. The essentials:
as §6

Experiment [22] deals with A549. Put plainly: Antiproliferative activity in human A549 cells at 25 ug/ml after 60 hrs by […] based cellular impedance analysis. Format: functional, cell-based.
Experiment [23] concerns A549. Put plainly: Induction of apoptosis in human A549 cells assessed as late apoptotic cells at 50 ug/ml after 8 hrs by Annexin V-FITC/propidium iodide staining based flow cytometry (reference value: 0.02%). It counts as functional. The essentials: as §6
The subject of experiment [24] is A549. Kind of experiment: Antiproliferative activity in human A549 cells at 25 ug/ml up to 20 hrs by xCELLigence RTCA SP based cellular impedance analysis. It counts as functional, cell-based. The essentials:
as §1

With `Oc1cc2ccc1-c1c(ccc(CN3CCCC3)c1O)CCc1ccc(cc1)Oc1cc(cc(CN3CCCC3)c1O)CC2`, the result in [1], in experiment [2], in [4], in [6], in experiment [7] and in [8] was Active. Further, the values for the pIC50 in experiment [3], in experiment [5] and in experiment [9] were 6.10, 6.37 and 6.00, respectively.
As to `CN(C)CCOc1ccc2cc1Oc1ccc(cc1)CCc1cccc(OCCN(C)C)c1-c1ccc(cc1OCCN(C)C)CC2`, the result in experiment [10], in [13], in experiment [18] and in experiment [19] was Active. In addition, the results for the pIC50 in [3], in experiment [5] and in experiment [9] were 6.72, 6.64 and 6.29, respectively. Moreover, the Activity amounted to 26.69% in experiment [11], 52.68% in experiment [12] and 0.55% in experiment [14]. In addition, the “Ratio IC50” value in experiment [15], in [16] and in experiment [17] was 3 - 10 throughout.
As to `CCN(CCO)CCCC(C)Nc1ccnc2cc(Cl)ccc12` (stereo not given) [HYDROXYCHLOROQUINE], the Activity in [20] is given as 2.96%; in experiment [21] it was 10.37%; in [23], 2.85%. Further, the outcome in experiment [22] and in experiment [24] was Active.
With `COc1cccc2c1C(=O)c1c(O)c3c(c(O)c1C2=O)C[C@@](O)(C(=O)CO)C[C@@H]3O[C@H]1C[C@H](N)[C@H](O)[C@H](C)O1` [DOXORUBICIN HYDROCHLORIDE], the figures for the pIC50 in experiment [3], in [5] and in [9] were 6.21, 5.64 and 5.84, respectively.

These data come from ChEMBL document CHEMBL4251549, “Design, synthesis and biological evaluation of nitrogen-containing macrocyclic bisbibenzyl derivatives as potent anticancer agents by targeting the lysosome” (Eur J Med Chem, 2017).
